“And” between values parts separate entries of the source, which are not always exact repeats. Equal entries are not always repeated.

The target of assay [1] is T1, SULT1A1 (Homo sapiens, UniProt P50225). Briefly: Initial rate of 1-HP sulfonation by SULT1A1. Type of assay: biochemical. The method in brief: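 Recombinant SULT1A1 at 1.0 nM dimer with MgCl2 5.0 mM and NaPO4 50 mM, pH 7.2, 25 ± 2 °C. Reactions started with PAPS: 2.0 μM saturates both sites, 0.30 μM only the first. Acceptor 8.0–200 nM. Product fluorescence read at λex 320 nm, λem 380 nm. […]. Duplicates; weighted least-squares fit in double-reciprocal form.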
T1 sequence (P50225 whole entry): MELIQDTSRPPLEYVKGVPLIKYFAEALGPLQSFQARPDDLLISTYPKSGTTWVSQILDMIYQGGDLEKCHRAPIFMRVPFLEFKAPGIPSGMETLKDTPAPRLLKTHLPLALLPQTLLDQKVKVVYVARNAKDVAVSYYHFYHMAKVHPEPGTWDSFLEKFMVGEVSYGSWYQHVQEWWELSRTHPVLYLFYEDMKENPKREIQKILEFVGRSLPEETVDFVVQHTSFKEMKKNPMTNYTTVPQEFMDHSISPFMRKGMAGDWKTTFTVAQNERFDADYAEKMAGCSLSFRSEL

Assay [2] deals with T1, SULT1A1. Briefly: Equilibrium binding of TAM and 1-HP to SULT1A1 forms E, E·PAP, E·. The gist of the method: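 Acceptor titrated into SULT1A1 (0.05–10 μM dimer) with PAP 0–500 μM, MgCl2 5.0 mM, NaPO4 (25 or 50 mM), pH 7.2, 25 ± 2 °C. Intrinsic fluorescence read at λex 290 nm, λem 345 nm. Free enzyme had no PAP; 0.50 mM PAP saturates both sites; singly bound form used 9.0 μM dimer with 9.0 μM PAP. Biphasic phases fitted separately. Triplicates averaged; least-squares single-site fit.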

For assay [3], the target named is T1, SULT1A1. The assay can be described thus: Equilibrium binding of PAPS to SULT1A1. Particulars: for Kd: pH 7.2, 25 °C. The method in brief:
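Human SULT1A1, codon-optimised, expressed in E. coli BL21(DE3) with a His/GST/MBP tag, then tag-cleaved. PAPS titrated into enzyme with MgCl2 5.0 mM and NaPO4 50 mM, pH 7.2, 25 ± 2 °C. Intrinsic fluorescence read at λex 290–295 nm, λem 345 nm. Dimer 0.05 μM for high-affinity Kd; 3.0 μM for first-site stoichiometry and low-affinity phase; 475 μM for full-site, at λex 297 nm. Triplicates averaged; single-site-per-dimer fit.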

Assay [4] has as its target T1, SULT1A1. Particulars: PAP bound to SULT1A1, in favor of pore closure; cited from earlier work.
The target of assay [5] is T1, SULT1A1. The assay can be described thus: Pre-steady-state PAPS binding. Particulars: for Kd: read-out: koff/kon. The method in brief: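 Stopped-flow, excitation 290 nm, emission above 330 nm. Enzyme solution (MgCl2 5.0 mM, NaPO4, pH 7.2, 25 ± 2 °C) mixed 1:1 with PAPS solution. High-affinity site: 30 nM dimer. Low-affinity site: 2.0 μM dimer pre-equilibrated with PAPS, then mixed with higher PAPS. Pseudo-first-order; three curves per concentration (each 8–10 shots) at four PAPS levels. Single-exponential kobs; kon from slope, koff from intercept.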

Assay [6] deals with T1, SULT1A1. Briefly: Initial rate kinetics of TAM sulfation. Type of assay: biochemical.
The mark [7] stands for this setting: 1-HP as substrate, E·PAP form, [PAPS] 0.30 μM.
The mark [8] stands for this setting: acceptor binding to E (no nucleotide), pH 7.2, 25 °C.
[9] abbreviates: acceptor binding to E·(PAP)2 (TAM: PAP 0.50 mM; 1-HP: PAP 2.0 µM).
Setting [10] is: high-affinity PAPS binding site, pH 7.2, 25 °C.
Setting [11] is: low-affinity PAPS binding site, dimer pre-equilibrated with PAPS.

Consider `Oc1ccc2ccc3cccc4ccc1c2c34` [1-HP, 1-hydroxypyrene], for which, at SULT1A1 [1] (1-HP as substrate, E·(PAP)2 form, [PAPS] 2.0 μM), the kcat is recorded as 1000 (60) s^–1. At SULT1A1 [1] (setting [7]), the Km (usually the substrate concentration at which the rate is half of its maximum) was 41 nM and the kcat was 130 (20) s^–1. Moreover, at SULT1A1 [1] (1-HP sulfonation), the “effect of PAPS occupancy on Km” value was “not affected by PAPS occupancy”; the “increase in kcat, doubly vs singly occupied enzyme” value is listed as about 8 fold; the “increase in turnover of each subunit, doubly vs singly occupied enzyme” value was 4 times. At SULT1A1 [2] (setting [8]), this compound came in with a Kd of 8000 nM. For the same compound, on SULT1A1 [2] (setting [9]), the Kd stood at 25 nM.
With `Nc1ncnc2c1ncn2[C@@H]1O[C@H](COP(=O)(O)O)[C@@H](O)[C@H]1O` [AMP, Adenosine monophosphate], the “binding to SULT1A1” value on SULT1A1 [3] (used in control titrations for inner-filter correction) was “does not bind SULT1A1”.
In the case of `Nc1ncnc2c1ncn2[C@@H]1O[C@H](COP(=O)(O)O)[C@@H](OP(=O)(O)O)[C@H]1O` [PAP, 3′,5′-diphosphoadenosine], the “isomerization equilibrium constant, Kiso” value on SULT1A1 [4] is 26.
Take `Nc1ncnc2c1ncn2[C@@H]1O[C@H](COP(=O)(O)OS(=O)(=O)O)[C@@H](OP(=O)(O)O)[C@H]1O` [PAPS, 3′-phosphoadenosine 5′-phosphosulfate]: at SULT1A1 [5] (corrected for two subunits able to bind the first ligand), the “kon for the first site, aggregate value halved” value is recorded as 1.0 μM^–1 s^–1. The koff on SULT1A1 [5] (setting [10]) is reported as 0.70 (0.05) s^–1; at SULT1A1 [5] (setting [11]) it was 29 (1) s^–1. The kon was 2.0 (0.1) μM^–1 s^–1 on SULT1A1 [5] (setting [10]) and 0.96 (0.01) μM^–1 s^–1 on SULT1A1 [5] (setting [11]). The Kd at SULT1A1 [5] (high-affinity PAPS binding site) was determined as 0.37 µM; on SULT1A1 [5] (low-affinity PAPS binding site), 30 µM; on SULT1A1 [3] (high-affinity PAPS binding site, SULT1A1 0.05 μM dimer), 0.37 µM; on SULT1A1 [3] (low-affinity PAPS binding site, SULT1A1 3.0 μM dimer), 30 µM. Moreover, at SULT1A1 [3] (SULT1A1 3.0 μM dimer (16Kd)), the “PAPS binding stoichiometry at the high-affinity site” value is 1.1 ± 0.2 PAPS molecules per dimer and 1.1 ± 0.1 PAPS molecules per dimer. Besides, the “difference in affinities (Kd) of the two PAPS binding sites” value at SULT1A1 [3] (low- vs high-affinity site) was determined as 81 fold.
Regarding `CC/C(=C(\c1ccc(O)cc1)c1ccc(OCCN(C)C)cc1)c1ccccc1` [TAM, 4-hydroxytamoxifen], the Kd is 670 nM at SULT1A1 [2] (setting [8]); 680 nM and 650 nM on SULT1A1 [2] (setting [9]). The “stoichiometry of binding to E and E·(PAP)2” value at SULT1A1 [2] (SULT1A1 10 μM dimer, PAP 0 or 0.50 mM) is 2.0 ± 0.1 TAM bound per SULT1A1 dimer. Moreover, at SULT1A1 [6], the “ratio of Km for the singly and doubly occupied enzyme” value was 23.
